Assay results as given in ChEMBL document CHEMBL4513216, “Probing the Open Global Health Chemical Diversity Library for Multistage-Active Starting Points for Next-Generation Antimalarials” (ACS Infect Dis, 2020).

Experiment: Toxicity liver stage against HepG2, at 10uM
Assay type: cell-based
Set-up: test concentration 10 uM, cell line HepG2-A16-CD81EGFP
Settings: human, HepG2-A16-CD81EGFP cells; read-out: INHIBITION
Procedure, shortened: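 Uninfected HepG2-A16-CD81EGFP cells, 3 × 10^3 per well, 1536-well, plated on prespotted compound at 10 μM final, parasite-free screening media added to match infected plates; puromycin 10 μM positive, DMSO 0.5% negative; run in parallel with 48 h PbLuc assay at 37 °C, 5% CO2; viability by CellTiter-Glo luminescence, normalized to controls.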

| SMILES | cytotoxicity at 10 µM [%] |
| --- | --- |
| CN1CCCCc2c1nc1c(c2N)CCCC1 | -0.675 |
| CN(C)[C@@H]1CO[C@H](CNC(=O)c2ccccc2)[C@H]1O | -1.9 |
| CCOc1nc2cnccc2n(CC(=O)NCc2ccc(C)cc2)c1=O | -0.0308 |
| Cc1nc(Cc2ccccc2)nc2sc(C(=O)O)c(C)c12 | 0.986 |
| COCCO[C@@H]1CCN(C(=O)c2ccnnc2)[C@H]1Cc1cnn(C)c1 | 7.6 |
| COCCN1C[C@@H]2CN(c3ncc(F)cn3)C[C@@H]2C1=O | 9.49 |
| COc1ccc(-c2cc3nn(CC(=O)NC(C)C)c(=O)n3c(C)n2)cc1 | 1.81 |
| COCC1c2c(cnn2CC2CC2)CCN1Cc1ccc(OC)cc1 (centres undefined) | 83.3 |
| Cc1cccc(NC(=O)C(C)Oc2ccc3c(c2)OCO3)n1 (centres undefined) | -9.25 |
| Cc1n[nH]c(C)c1CCC(=O)N1CCC(O)(CN2CCOCC2)C1 (centres undefined) | 3.38 |
| CC1(C(N)=O)CCCN(c2cnccn2)C1 (centres undefined) | -17.8 |
| NC(=O)CN1CCC2(CC1)C[C@@H](O)[C@H](c1ccccc1)NC2=O | -23 |
| COCCN1CCN(Cc2cnc(C(C)C)nc2)CC1 | 10.6 |
| O=C(CCn1ncc2ccccc21)N1CCCC(Cc2cccnc2)C1 (centres undefined) | -1.83 |
| CC(C)C(=O)N1Cc2ccccc2CC2(CCCCN2C)C1 (centres undefined) | 9.15 |
| O=C(CCn1cccn1)NCCOc1ncc(Cl)cc1Cl | -3.82 |
| Cc1cc(NC(=O)N2CCN(C)CC2C)n(CCC#N)n1 (centres undefined) | 2.35 |
| CC(CCc1ccc(F)c(F)c1)NS(=O)(=O)Cc1ccon1 (centres undefined) | -7.97 |
| CC(C)(C(=O)N1CCC(C(N)=O)C1)c1ccccc1F (centres undefined) | 4.68 |
| O=C(c1cc(-n2cccn2)ccn1)N1CCOc2ccncc21 | 10.6 |
| CCc1nc2n(n1)CC(NCc1nc3ccccc3nc1C)CC2 (centres undefined) | -141 |
| Cc1nccn1-c1ccc(C(C)NCc2cccn2C)cc1 (centres undefined) | 8.61 |

| SMILES | cytotoxicity at 10 µM [%] |
| --- | --- |
| Cc1cc(C)cc(OCC(O)CN2CCN(c3nccs3)CC2)c1 (centres undefined) | -7.32 |
| Cc1cnn(CC2CCCCN2CC(=O)N(C)Cc2ccc(C)o2)c1 (centres undefined) | 10.6 |
| Cc1cn2c(n1)CCC(NC(=O)CCCOCc1ccccc1)C2 (centres undefined) | -3.55 |
| CSCC(CCO)NC(=O)Nc1ccc(Br)cc1 (centres undefined) | -12.2 |
| N#Cc1ccc(NCc2cccc(OCC3CCCO3)c2)nc1 (centres undefined) | 1.25 |
| CC(c1nc(C2CC2)no1)N(C)Cc1cccc(F)c1 (centres undefined) | -5.43 |
| CN(Cc1cccs1)c1nc2c(cnn2C(C)(C)C)c(=O)[nH]1 | 9.75 |
| Cc1cccc(C2(C(=O)NS(=O)(=O)c3cnn(C)c3)CCCC2)c1 | -3.62 |
| CC(NC(=O)c1cccs1)C(=O)NS(=O)(=O)Cc1ccc(C#N)cc1 (centres undefined) | 5.29 |
| CN(Cc1cccs1)C(=O)c1ccc(=O)n(C)c1 | -13.2 |
| NC(=O)NC(CC(=O)NCCc1ccc(F)cc1)c1ccccc1 (centres undefined) | -2.39 |
| CCCNC(=O)CSCc1ccc(S(=O)(=O)N(C)C)o1 | 9.8 |
| Fc1ccc(OCCNC2CCN(Cc3ccccn3)CC2)c(F)c1 | -3.26 |
| CCC(C(=O)Nc1ccc2c(C)n[nH]c2c1)N1CCCC1=O (centres undefined) | -48.9 |
| Cc1ccc(C(NC(=O)Cc2nc3ncccn3n2)C2CC2)cc1 (centres undefined) | 5.06 |
| CCCN(CCC)S(=O)(=O)N(C)Cc1ccncc1 | 12.2 |
| Cc1oc(-c2ccsc2)nc1CNCCn1cccn1 | -3.36 |
| Cc1nccn1Cc1cccc(CNC(=O)c2ccn(C)c(=O)c2)c1 | 5.82 |
| CC(C)C(=O)Nc1ncn(Cc2cccc(Br)c2)n1 | -9.95 |
| c1ccc(COC2CCN(c3cncc(-n4cccn4)n3)CC2)cc1 | -9.18 |
| CC(c1ccc(Cl)cc1)N1CCN(CCNS(C)(=O)=O)CC1 (centres undefined) | -15.3 |
| CCn1nnc2c1C(COCC(=O)N(C)C)CN(Cc1ccoc1)C2 (centres undefined) | -2.98 |

| SMILES | cytotoxicity at 10 µM [%] |
| --- | --- |
| O=C(Cc1cccc(F)c1)N1CCc2ncnc(NC3CCC3)c2CC1 | -105 |
| COc1cc(N2CCCC3(CCN(c4cncnc4)C3=O)C2)ncn1 (centres undefined) | -103 |
| Cc1ccccc1C(=O)N1CCC2(CC1)CC(c1cnn(C)c1)CO2 (centres undefined) | -75 |
| COCCNC(=O)[C@H]1CN(c2nnc(C)s2)C[C@H]2OCC[C@@H]12 | -1.96 |
| CC(C)CC(=O)N1CCc2nc(N3CCOCC3)nc(NC(C)C)c2C1 | 2.86 |
| COCC(=O)N1CC(=O)c2sc(Nc3ccc(F)cc3F)nc2C1 | -7.02 |
| CCC(=O)N1CCN(Cc2cnc(C)nc2)[C@H]2CS(=O)(=O)C[C@H]21 | 12.3 |
| CC(C)c1cc(C2CCN(C(=O)Cn3nc4ccccc4n3)CC2)[nH]n1 | 0.685 |
| COC(=O)CN1CCN(c2nc3c(s2)c(C)nn3C)C(C)C1=O (centres undefined) | 3.27 |
| N[C@H]1CN(CCCOc2ccccc2)C[C@@H]1C1CC1 | 0.147 |
| O=C1CCC(C(=O)N2CCOC(Cc3cccc4ccccc34)C2)=NN1 (centres undefined) | -3.86 |
| O[C@H]1CCCC[C@@H]1N1CCN(CCCc2ccc3c(c2)OCO3)CC1 | -3.69 |
| COCCCN1C(=O)CC[C@H]2CN(Cc3ccc4nonc4c3)CC[C@H]21 | 2.46 |
| CC(=O)NCc1cc2n(n1)CCN(Cc1ccccc1OC(F)(F)F)C2 | -2.84 |
| COc1cc(C(=O)NCCS(=O)(=O)N(C)C)c2ccccc2n1 | -0.0932 |
| c1ccc(C2CN(C3CC3)CC3(CCN(Cc4ncc[nH]4)CC3)C2)cc1 (centres undefined) | 7.31 |
| CCc1cnc(NCCS(=O)(=O)CC(C)C)nc1 | -13 |
| CC[C@H]1CN(C(=O)c2ccc(-n3cnnc3)nc2)CC[C@@]1(C)O | -11.9 |
| O=C(C1NCCc2[nH]cnc21)N1CCC2(C=Cc3ccccc32)CC1 (centres undefined) | 5.19 |
| Cc1ncc(CN2CCC3(CCCN(CC4CCC4)C3)C2)cn1 (centres undefined) | -6.7 |
| CC(C)N1CCC(C(=O)N2CCc3c(nc(CC4CC4)[nH]c3=O)C2)CC1 | -4.92 |
| Cc1cccc(CN2CCC(n3cc(CCO)nn3)CC2)c1C | 0.636 |

| SMILES | cytotoxicity at 10 µM [%] |
| --- | --- |
| Cc1cnc(C)c(-c2cc(O)c3c(c2)CN(c2ncccn2)CCO3)n1 | 6.13 |
| c1ccc(Cc2nc(CNC3CCC4(CCNCC4)CC3)no2)cc1 | -17 |
| O=c1c2cccc(C(F)(F)F)c2ncn1C1CCNC1 (centres undefined) | -38.3 |
| Cc1cc(C(=O)NCCCn2nccc2C2CC2)c(=O)[nH]c1C | 9 |
| CCOCCNCc1cc(O)c2cc(C)ccc2n1 | -2.04 |
| COc1cc(NCC(c2ccccn2)N(C)C)ncn1 (centres undefined) | -57.4 |
| c1cn(CCNc2nc(NC3CC3)nc3c2CCNCC3)nn1 | -52.8 |
| CC(C)CN1CC(c2nc(-c3ccsc3)c[nH]2)CC1=O (centres undefined) | 6.65 |
| COc1cccc(OC)c1C(C(=O)O)N(C)Cc1c(C)n[nH]c1C (centres undefined) | 2.14 |
| CN(Cc1ccncn1)C(=O)C1(Oc2ccc(Cl)cc2)CCNCC1 | 18.5 |
| Cc1cccc(OC2CCN(Cc3ncc[nH]3)CC2)c1 | -7.15 |
| CCc1nc(C)c(C(=O)NCC2COc3cc(OC)ccc3C2)o1 (centres undefined) | 54.6 |
| CCCn1ncc2c(C(=O)Nc3n[nH]c(SC)n3)cc(C3CC3)nc21 | 1.52 |
| O=C(Cn1ccnc1)N1C[C@@H]2CC[C@H](Oc3ccccc3Cl)[C@@H]2C1 | 11.9 |
| CC(C(=O)Nc1ccc(N2CCOCC2)nc1)n1cncn1 (centres undefined) | -33.9 |
| Cc1cc(C)n(CC2CN(c3nnc(C)c(C)c3C#N)CCO2)n1 (centres undefined) | -18.2 |
| Cc1cnn(CC2CCCN2Cc2nc(C)c3ccccc3n2)c1 (centres undefined) | -8.94 |
| COc1ccc2cc(CNCc3c(C)nn(C)c3N(C)C)ccc2c1 | -20.4 |
| CCc1nccn1C1CCCN(C(=O)C2=NN(C)C(=O)CC2)C1 (centres undefined) | -17.7 |
| CS(=O)(=O)NCC1CCCN(C(=O)c2ccc(F)c(F)c2)C1 (centres undefined) | -10.3 |
| O=C(CN1C=Nc2ccccc2S1(=O)=O)NCCc1cccs1 | -8.55 |
| O=C(CN1CCOC(Cn2cccn2)C1)Nc1nccs1 (centres undefined) | 3.64 |

| SMILES | cytotoxicity at 10 µM [%] |
| --- | --- |
| Cc1cc(CN2CCOC(CN(C)C)C2)no1 (centres undefined) | -0.759 |
| Cc1nn(C)c(C)c1CC(=O)N1CCC(Nc2cccnn2)CC1 | -8.8 |
| CN(C(=O)Cc1c[nH]c2ccccc12)C1CCN(c2ccccn2)CC1 | 9.36 |
| CC(C)c1nc(CN(C)C2CCN(CCNS(C)(=O)=O)C2)no1 (centres undefined) | -8.48 |
| O=C(C[C@@H]1COC[C@H]2CN(CC3CC3)C[C@@H]12)NCc1cccnc1 | 9.21 |
| O=C(NC1CCC1)[C@@H]1CCO[C@@H]2CCN(C3CCCC3)C[C@@H]21 | 11.4 |
| c1ccc(CN2CCC3(CC2)CC(Nc2nccs2)CO3)nc1 (centres undefined) | -78.2 |
| CS(=O)(=O)NCc1cncc2c1CCN(CC1CCOC1)C2 (centres undefined) | 12.7 |
| Cn1cnc(S(=O)(=O)N2CC3(CCN(c4ccccc4)C3)C2)c1 | -91.7 |
| O=C(Cc1cccnc1)N1CCC2(CC1)CCN(C1CCOC1)C2 (centres undefined) | -2.52 |
| CC(C)c1nn(C)c(Cl)c1CNC1CCOc2ccccc21 (centres undefined) | 53.2 |
| COCC(=O)N1CCC(c2nc3ccc(-c4ccncc4)cn3n2)CC1 | 10.2 |
| Cc1noc(C)c1CN1CCc2ncnc(-c3ccccc3)c2CC1 | -89.9 |
| COc1cccc(CN2C[C@@H]3COC[C@]3(COCc3ccccn3)C2)c1 | -88.8 |
| COc1ccc(-c2nc(C3CCNCC3)cc3c2ncn3C)cc1 | -124 |
| COc1ccc(CN2CC[C@H]3O[C@@H](C(=O)NCC4CC4)CC[C@H]32)cc1 | 7.31 |
| c1cc(COC[C@H]2CCC[C@]23CNCCO3)ccn1 | -99.1 |
| O=C(NCC(F)(F)F)C1=NOC2(CCCNC2)C1 (centres undefined) | 2.16 |
| CC(C)COC[C@H]1CC[C@H]2[C@H](CCN2C(=O)c2ccncc2F)O1 | -0.171 |
| Cn1ccc(NC(=O)CN2C[C@@H]3CC[C@H]2CN(S(C)(=O)=O)C3)n1 | -14.2 |
| CCCS(=O)(=O)N1C[C@H]2CC[C@@H](C1)N(Cc1cscn1)C2=O | 12.8 |
